Measured values reported in ChEMBL document CHEMBL3228027, “Synthesis and estrogenic properties of 17-epi-ethynylestradiol and its ether derivatives epimestranol and epiquinestrol” (J Med Chem, 1979).
pIC50: −log10 of the molar value. Active and inactive are the calls of the source. The rule behind the calls is not given here.

Columns and labels:
Rattus norvegicus [1] = test: Estrogenic activity in immature rat administered orally with sesame oil as three doses by uterotropic assay relative to ethynylestradiol; format: functional
Procedure, shortened: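 Six-point oral assay in immature rats, with three doses of ethynylestradiol standard and three doses of test compound in sesame oil, 9-15 rats per dose group. Dose-response lines were checked for linearity and parallelism. Relative potency and 95% confidence limits were computed, and values are combined from three assays.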

Rattus norvegicus [2] = test: Induction of vaginal cornification in ovariectomized mature rat at 10 to 20 mg/kg, po administered with sesame oil by Allen-Doisy method relative to control; format: functional; conditions: dose mg/kg 10-20
Procedure, shortened: (§1)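 Allen-Doisy test in ovariectomized mature rats, 14-59 rats per compound and 4-20 per group. Dose ranges were set from the uterotropic results. A smear counted as positive if it was mainly nucleated or cornified epithelial cells with no leucocytes. Results are given as the dose ranges giving positive smears.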

Oryctolagus cuniculus [3] = organism: Oryctolagus cuniculus; test: Displacement of 17beta-[3H]estradiol from rabbit uterine estrogen receptor at 1 x 10^-4 M after 16 to 18 hrs by liquid scintillation counting
Procedure, shortened: (§2)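 Rabbit uterine cytosol, 0.7 μg protein per tube, with 16000 dpm 17β-[3H]estradiol (113 Ci/mmol) in Tris-HCl pH 8.0, 0.001 M EDTA, 0.25 M sucrose. Eight concentrations from 1 × 10^-10 to 1 × 10^-4 M were run in duplicate and incubated 16-18 h at 4 °C. Bound and free were separated with dextran-coated charcoal, bound radioactivity was read by liquid scintillation, and results were compared with standards.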

[4] = Displacement of 17beta-[3H]estradiol from rabbit uterine estrogen receptor after 16 to 18 hrs by liquid scintillation counting; set-up: species or system Oryctolagus cuniculus; procedure, shortened: as §2
Oryctolagus cuniculus [5] = organism: Oryctolagus cuniculus; test: Displacement of 17beta-[3H]estradiol from rabbit uterine estrogen receptor after 16 to 18 hrs by liquid scintillation counting relative to ethynylestradiol; procedure, shortened: as §2
Rattus norvegicus [6] = test: Induction of vaginal cornification in ovariectomized mature rat at 0.005 to 0.010 mg/kg, po administered with sesame oil by Allen-Doisy method relative to control; format: functional; conditions: dose mg/kg 0.005-0.010; procedure, shortened: as §1
Rattus norvegicus [7] = test: Induction of vaginal cornification in ovariectomized mature rat at 5 to 10 mg/kg, po administered with sesame oil by Allen-Doisy method relative to control; format: functional; conditions: dose mg/kg 5-10; procedure, shortened: as §1
Rattus norvegicus [8] = test: Antiestrogenic activity in ethynylestradiol-stimulated immature rat assessed as doubling of uterine weight up to 3 mg/kg, po administered for three days by uterotropic assay; format: functional, organism-based; set-up: dose 3 mg/kg
Procedure, shortened: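 Modified Edgren–Calhoun method in immature rats. The test material was given orally for 3 days together with enough ethynylestradiol to double uterine weight, and uterine weight was the end point.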

Rattus norvegicus [9] = test: Induction of vaginal cornification in ovariectomized mature rat at 0.025 to 0.1 mg/kg, po administered with sesame oil by Allen-Doisy method relative to control; format: functional; conditions: dose mg/kg 0.025-0.1; procedure, shortened: as §1
Rattus norvegicus [10] = test: Induction of vaginal cornification in ovariectomized mature rat at 0.25 to 0.5 mg/kg, po administered with sesame oil by Allen-Doisy method relative to control; format: functional; conditions: dose mg/kg 0.25-0.5; procedure, shortened: as §1

Row | Compound | Ratio (Rattus norvegicus [1]) | inhibition (Oryctolagus cuniculus [3]) | pIC50 [4] | Ratio (Oryctolagus cuniculus [5]) | Activity (Rattus norvegicus [9]) | also measured
1 | C#C[C@@]1(O)CC[C@H]2[C@@H]3CCc4cc(OC)ccc4[C@H]3CC[C@@]21C | 0.0023 | inactive |  |  |  | Activity (Rattus norvegicus [2]): 0%
2 | C#C[C@]1(O)CC[C@H]2[C@@H]3CCc4cc(OC5CCCC5)ccc4[C@H]3CC[C@@]21C [QUINESTROL] | 1.66 |  | 5.22 | 4e-05 |  | Activity (Rattus norvegicus [6]): 40%
3 | C#C[C@@]1(O)CC[C@H]2[C@@H]3CCc4cc(O)ccc4[C@H]3CC[C@@]21C |  |  | 7.82 | 0.016 |  | Activity (Rattus norvegicus [7]): 0%; Activity (Rattus norvegicus [8]): inactive
4 | C#C[C@]1(O)CC[C@H]2[C@@H]3CCc4cc(O)ccc4[C@H]3CC[C@@]21C [ETHINYL ESTRADIOL] |  |  | 9.62 |  | 10% | 
5 | C#C[C@@]1(O)CC[C@H]2[C@@H]3CCc4cc(OC5CCCC5)ccc4[C@H]3CC[C@@]21C | 0.05 | inactive |  |  |  | Activity (Rattus norvegicus [10]): 25%
6 | C#C[C@]1(O)CC[C@H]2[C@@H]3CCc4cc(OC)ccc4[C@H]3CC[C@@]21C [MESTRANOL] | 0.84 |  | 6.70 | 0.0012 | 11% | 
